Active and inactive are the calls of the source. The rule behind the calls is not given here.
Legend:
[1] = target: T1, Potassium voltage-gated channel subfamily A member 1 (Homo sapiens, UniProt Q09470); assay: Inhibition of Kv1.1 (unknown origin)
[2] = target: Potassium voltage-gated channel subfamily A member 1 (Rattus norvegicus) (UniProt P10499); assay: Inhibition of recombinant rat Kv1.1 expressed in HEK293 cells at 10 uM at -90 mV holding potential by whole cell patch clamp Qpatch method relative to control; format: cell-based
Sequence of Potassium voltage-gated channel subfamily A member 1 (Rattus norvegicus) (P10499 whole entry): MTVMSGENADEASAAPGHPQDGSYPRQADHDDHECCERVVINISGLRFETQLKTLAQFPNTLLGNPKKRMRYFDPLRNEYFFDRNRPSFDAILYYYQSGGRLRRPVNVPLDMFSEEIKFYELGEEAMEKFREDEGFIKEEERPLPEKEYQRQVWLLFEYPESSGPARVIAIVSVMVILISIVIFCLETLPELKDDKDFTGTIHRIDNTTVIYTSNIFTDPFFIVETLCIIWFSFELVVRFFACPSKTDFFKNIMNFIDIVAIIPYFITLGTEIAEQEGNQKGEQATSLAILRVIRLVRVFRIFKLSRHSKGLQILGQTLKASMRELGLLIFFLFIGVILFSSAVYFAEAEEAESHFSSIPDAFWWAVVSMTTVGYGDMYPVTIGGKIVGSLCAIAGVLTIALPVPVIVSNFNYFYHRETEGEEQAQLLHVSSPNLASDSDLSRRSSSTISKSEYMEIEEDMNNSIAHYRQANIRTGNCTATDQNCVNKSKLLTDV
Summary of the method: (§1)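 HEK-293 cells carrying Kv1 channels, either stably expressed (Kv1.1, 1.2, 1.3, 1.4, 1.6, tandem Kv1.1 or 1.2 homotetramers) or transiently transfected (concatemers). Currents were recorded by automated whole-cell clamp with 2-3 MΩ pin-holes. Bath solution (mM): 135 NaCl, 5 KCl, 2 CaCl2, 2 MgCl2, 5 Hepes, 10 sucrose, pH 7.4. Holding potential was −90 mV, with steps to +20 mV for 300 ms. The 10 mM stocks were made in extracellular solution and diluted before use. The readout was steady-state current averaged after 200 ms, and peak current for Kv1.4.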

Kv1.2 = Kv1.2 (Rattus norvegicus, UniProt P63142); assay: Inhibition of recombinant rat Kv1.2 expressed in HEK293 cells at 10 uM at -90 mV holding potential by whole cell patch clamp Qpatch method relative to control; format: cell-based; conditions: HEK293 cells expressing recombinant rat Kv1.2; summary of the method: as §1
Sequence of Kv1.2 (P63142 whole entry): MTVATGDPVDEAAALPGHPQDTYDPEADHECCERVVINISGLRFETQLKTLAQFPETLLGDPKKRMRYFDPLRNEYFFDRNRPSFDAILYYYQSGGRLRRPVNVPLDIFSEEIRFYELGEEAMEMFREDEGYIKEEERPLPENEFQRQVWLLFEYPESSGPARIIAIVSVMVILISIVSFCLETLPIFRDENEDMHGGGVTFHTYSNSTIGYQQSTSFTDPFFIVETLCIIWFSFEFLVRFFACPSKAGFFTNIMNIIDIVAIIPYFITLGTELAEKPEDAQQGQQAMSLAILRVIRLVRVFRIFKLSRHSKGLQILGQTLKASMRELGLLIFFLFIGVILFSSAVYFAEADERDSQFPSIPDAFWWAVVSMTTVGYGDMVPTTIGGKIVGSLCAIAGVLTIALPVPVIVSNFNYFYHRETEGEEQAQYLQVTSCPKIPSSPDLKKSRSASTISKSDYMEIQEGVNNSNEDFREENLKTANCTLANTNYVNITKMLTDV

[3] = target: Potassium voltage-gated channel subfamily A member 3 (Rattus norvegicus) (UniProt P15384); assay: Inhibition of recombinant rat Kv1.3 expressed in HEK293 cells at 10 uM at -90 mV holding potential by whole cell patch clamp Qpatch method relative to control; format: cell-based; summary of the method: as §1
Sequence of Potassium voltage-gated channel subfamily A member 3 (Rattus norvegicus) (P15384 whole entry): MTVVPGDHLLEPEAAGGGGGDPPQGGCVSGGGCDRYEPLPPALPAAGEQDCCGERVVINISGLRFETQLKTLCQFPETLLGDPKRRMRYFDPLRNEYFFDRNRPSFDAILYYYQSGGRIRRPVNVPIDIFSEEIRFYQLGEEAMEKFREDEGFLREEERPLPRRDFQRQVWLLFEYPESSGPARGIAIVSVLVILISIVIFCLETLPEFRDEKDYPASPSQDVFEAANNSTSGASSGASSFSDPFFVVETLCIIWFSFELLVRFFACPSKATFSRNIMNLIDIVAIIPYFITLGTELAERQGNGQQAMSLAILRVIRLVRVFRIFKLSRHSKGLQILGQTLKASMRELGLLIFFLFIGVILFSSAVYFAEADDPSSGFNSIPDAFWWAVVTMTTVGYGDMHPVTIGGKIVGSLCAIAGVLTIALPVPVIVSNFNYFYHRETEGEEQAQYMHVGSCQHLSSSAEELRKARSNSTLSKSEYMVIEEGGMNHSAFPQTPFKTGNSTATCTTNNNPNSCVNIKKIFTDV

HEK293 = assay: Phototoxicity against HEK293 cells under UV irradiation; format: cell-based; conditions: human
Kv1.4 = Kv1.4 (Rattus norvegicus, UniProt P15385); assay: Inhibition of recombinant rat Kv1.4 expressed in HEK293 cells at 10 uM at -90 mV holding potential by whole cell patch clamp Qpatch method relative to control; format: cell-based; conditions: HEK293 cells expressing recombinant rat Kv1.4; summary of the method: as §1
Sequence of Kv1.4 (P15385 whole entry): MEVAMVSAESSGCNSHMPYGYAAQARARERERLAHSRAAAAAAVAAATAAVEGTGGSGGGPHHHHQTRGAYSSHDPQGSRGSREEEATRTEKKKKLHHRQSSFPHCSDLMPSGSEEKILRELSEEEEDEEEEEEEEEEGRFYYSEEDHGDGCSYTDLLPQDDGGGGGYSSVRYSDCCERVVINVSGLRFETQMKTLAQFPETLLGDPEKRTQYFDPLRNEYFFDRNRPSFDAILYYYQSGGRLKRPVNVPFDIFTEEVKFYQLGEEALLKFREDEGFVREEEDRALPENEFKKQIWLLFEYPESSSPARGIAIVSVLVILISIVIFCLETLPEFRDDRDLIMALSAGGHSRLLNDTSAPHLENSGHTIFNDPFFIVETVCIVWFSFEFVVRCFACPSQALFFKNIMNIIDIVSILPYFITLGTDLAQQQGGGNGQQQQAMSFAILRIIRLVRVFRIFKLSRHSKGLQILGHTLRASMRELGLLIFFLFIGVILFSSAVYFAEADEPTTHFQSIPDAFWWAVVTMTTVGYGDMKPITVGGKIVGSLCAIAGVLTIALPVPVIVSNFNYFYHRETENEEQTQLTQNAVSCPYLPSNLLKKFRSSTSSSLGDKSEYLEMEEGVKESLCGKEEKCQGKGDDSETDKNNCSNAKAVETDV

Kv1.6 = Kv1.6 (Rattus norvegicus, UniProt P17659); assay: Inhibition of recombinant rat Kv1.6 expressed in HEK293 cells at 10 uM at -90 mV holding potential by whole cell patch clamp Qpatch method relative to control; format: cell-based; conditions: HEK293 cells expressing recombinant rat Kv1.6; summary of the method: as §1
Sequence of Kv1.6 (P17659 whole entry): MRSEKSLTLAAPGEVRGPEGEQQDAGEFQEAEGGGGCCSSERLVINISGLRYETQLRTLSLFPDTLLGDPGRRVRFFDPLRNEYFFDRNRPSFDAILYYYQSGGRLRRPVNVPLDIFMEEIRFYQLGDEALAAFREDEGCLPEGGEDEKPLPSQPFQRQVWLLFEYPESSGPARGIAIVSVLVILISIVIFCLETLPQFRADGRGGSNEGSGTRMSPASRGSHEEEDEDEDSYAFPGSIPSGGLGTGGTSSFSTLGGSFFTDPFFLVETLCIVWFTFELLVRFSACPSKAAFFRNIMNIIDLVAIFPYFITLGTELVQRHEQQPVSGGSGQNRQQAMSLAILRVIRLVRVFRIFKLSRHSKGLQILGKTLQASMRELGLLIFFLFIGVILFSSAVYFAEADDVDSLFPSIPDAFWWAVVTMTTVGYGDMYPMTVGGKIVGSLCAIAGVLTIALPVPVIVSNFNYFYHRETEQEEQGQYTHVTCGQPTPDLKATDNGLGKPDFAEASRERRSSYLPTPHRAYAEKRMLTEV

Mus musculus [4] = organism: Mus musculus; assay: (§2) Neuroprotective activity against cuprizone-induced demyelination in C57BL/6J mouse corpus callosum assessed as improvement in neuronal conduction by measuring increase in amplitude of unmyelinated axon N2 wave at 1 uM relative to baseline; format: functional
Summary of the method: (§3)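 Male C57BL/6J mice (16 weeks old) fed chow with 0.2% cuprizone for 8 weeks (n = 7). Coronal slices (400 µm) containing hippocampus. CC stimulated monopolarly at 0.033 Hz (100 µs); extracellular field cAPs recorded on contralateral CC at 40–50% maximum response. After 10 min of stable baseline, compound applied at 1 or 10 µM from 10 mM aCSF stock. Mean ± SEM; n = animals.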

Mus musculus [5] = organism: Mus musculus; assay: (§4) Neuroprotective activity against cuprizone-induced demyelination in C57BL/6J mouse corpus callosum assessed as improvement in neuronal conduction by measuring increase in amplitude of unmyelinated axon N2 wave at 10 uM relative to baseline; format: functional; summary of the method: as §3
[6] = Neurotoxicity in C57BL/6J mouse corpus callosum assessed as effect on amplitude of unmyelinated axon N2 wave at 1 uM relative to baseline; format: toxicity, tissue-based; conditions: ex_vivo
Summary of the method: as §3, with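 “kept on normal diet” for “fed chow with 0.2% cuprizone”, “5).” for “7).”, “µs);” for “µs); extracellular”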

[7] = Neurotoxicity in C57BL/6J mouse corpus callosum assessed as effect on amplitude of unmyelinated axon N2 wave at 10 uM relative to baseline; format: toxicity, tissue-based; conditions: ex_vivo
Summary of the method: as §3, with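 “kept on normal diet” for “fed chow with 0.2% cuprizone”, “5).” for “7).”, “µs);” for “µs); extracellular”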

[8] = target: T2, Potassium voltage-gated channel subfamily A member 1 (Rattus norvegicus, UniProt P10499); assay: Inhibition of recombinant rat Kv1.1 expressed in HEK293 cells at -90 mV holding potential by whole cell patch clamp Qpatch method; format: cell-based; summary of the method: as §1
T2 sequence (P10499 whole entry): as the sequence (P10499 whole entry) above

[9] = target: T3, Potassium voltage-gated channel subfamily A member 1/2 (Kv1.1/Kv1.2) (Rattus norvegicus, UniProt P10499+P63142); assay: Inhibition of recombinant rat Kv(1.1)2/Kv(1.2)2 expressed in HEK293 cells at -90 mV holding potential by whole cell patch clamp Qpatch method; format: cell-based; summary of the method: as §1
[10] = target: T4, Potassium voltage-gated channel subfamily A member 1/2 (Kv1.1/Kv1.2) (Rattus norvegicus) (UniProt P10499+P63142); assay: Inhibition of recombinant rat Kv1.2/1.2/1.1/1.1 expressed in HEK293 cells at 10 uM at -90 mV holding potential by whole cell patch clamp Qpatch method relative to control; format: cell-based; summary of the method: as §1
T4 sequence (P10499 whole entry, looked up): as the sequence (P10499 whole entry) above
T4 sequence (P63142 whole entry, looked up): as the sequence (P63142 whole entry) above

[11] = as §2; format: functional; summary of the method: as §3
[12] = Partition coefficient, logP of the compound; format: physicochemical; conditions: octanol/water
[13] = as §4; format: functional; summary of the method: as §3
[14] = target: T3, Potassium voltage-gated channel subfamily A member 1/2 (Kv1.1/Kv1.2); assay: Inhibition of recombinant rat Kv(1.1)3/Kv1.2 expressed in HEK293 cells at -90 mV holding potential by whole cell patch clamp Qpatch method; format: cell-based; summary of the method: as §1
[15] = target: T4, Potassium voltage-gated channel subfamily A member 1/2 (Kv1.1/Kv1.2) (Rattus norvegicus); assay: Inhibition of recombinant rat Kv1.1/1.1/1.2/1.2 expressed in HEK293 cells at 10 uM at -90 mV holding potential by whole cell patch clamp Qpatch method relative to control; format: cell-based; summary of the method: as §1
[16] = target: T4, Potassium voltage-gated channel subfamily A member 1/2 (Kv1.1/Kv1.2) (Rattus norvegicus); assay: Inhibition of recombinant rat Kv(1.1)3/Kv1.2 expressed in HEK293 cells assessed as time constant for activation of Kv1.1 channel current at 10 uM at -90 mV holding potential by whole cell patch clamp Qpatch method (reference value: 3.1 +/- 0.2 ms); format: cell-based
[17] = target: T1, Potassium voltage-gated channel subfamily A member 1; assay: Inhibition of Kv1.1 (unknown origin) expressed in HEK293 cells by whole cell patch clamp Qpatch method; format: cell-based; summary of the method: as §1
[18] = target: T3, Potassium voltage-gated channel subfamily A member 1/2 (Kv1.1/Kv1.2); assay: Inhibition of recombinant rat Kv1.1/Kv(1.2)3 expressed in HEK293 cells at -90 mV holding potential by whole cell patch clamp Qpatch method; format: cell-based; summary of the method: as §1
[19] = target: T2, Potassium voltage-gated channel subfamily A member 1; assay: Inhibition of recombinant rat Kv(1.1)4 expressed in HEK293 cells at -90 mV holding potential by whole cell patch clamp Qpatch method; format: cell-based; summary of the method: as §1
[20] = target: T4, Potassium voltage-gated channel subfamily A member 1/2 (Kv1.1/Kv1.2) (Rattus norvegicus); assay: Inhibition of recombinant rat Kv1.2/1.1/1.2/1.1 expressed in HEK293 cells at 10 uM at -90 mV holding potential by whole cell patch clamp Qpatch method relative to control; format: cell-based; summary of the method: as §1
[21] = target: Potassium voltage-gated channel subfamily A member 1 (Rattus norvegicus) (UniProt P10499); assay: Inhibition of recombinant rat Kv1.1 expressed in HEK293 cells assessed as shift of half maximal vale for activation at 10 uM at -90 mV holding potential by whole cell patch clamp Qpatch method; format: cell-based
[22] = target: Potassium voltage-gated channel subfamily A member 2 (Rattus norvegicus, UniProt P63142); assay: Inhibition of recombinant rat Kv1.2(4) expressed in HEK293 cells at -90 mV holding potential by whole cell patch clamp Qpatch method; format: cell-based; summary of the method: as §1
Sequence of Potassium voltage-gated channel subfamily A member 2 (P63142 whole entry): as above

[23] = target: Potassium voltage-gated channel subfamily A member 1 (Rattus norvegicus) (UniProt P10499); assay: Inhibition of recombinant rat Kv1.1 concatamer expressed in HEK293 cells assessed as time constant for activation of Kv1.1 channel current at -90 mV holding potential by whole cell patch clamp Qpatch method (reference value: 2.2 +/- 0.1 ms); format: cell-based
[24] = target: Potassium voltage-gated channel subfamily A member 1 (Rattus norvegicus) (UniProt P10499); assay: Inhibition of recombinant rat Kv1.1 expressed in HEK293 cells assessed as time constant for activation of Kv1.1 channel current at 10 uM at -90 mV holding potential by whole cell patch clamp Qpatch method (reference value: 1.9 +/- 0.15 ms); format: cell-based
[25] = target: T4, Potassium voltage-gated channel subfamily A member 1/2 (Kv1.1/Kv1.2) (Rattus norvegicus); assay: Inhibition of recombinant rat Kv(1.1)2/Kv(1.2)2 expressed in HEK293 cells assessed as time constant for activation of Kv1.1 channel current at 10 uM at -90 mV holding potential by whole cell patch clamp Qpatch method (reference value: 2.8 +/- 0.4 ms); format: cell-based

T1 sequence (Q09470 whole entry): as the sequence (P10499 whole entry) above, with A9V, I202V, T213N, I449M, A471V, G476A, A480T, T481A, D482N counted along it

## COc1cc(CNC(=O)CCCC/C=C/C(C)C)ccc1O [CAPSAICIN]
[1]
  IC50: 29 µM

## COc1ccc([C@@H]2Sc3ccccc3N(CCN(C)C)C(=O)[C@@H]2OC(C)=O)cc1 [DILTIAZEM]
[1]
  IC50: 144 µM

## Cc1ccc(C(c2ccc(C)cc2)(c2ccc(C(=O)NCCCCN)[nH]2)c2ccc(C(=O)NCCCCN)[nH]2)cc1.Cl.Cl
[2]
  inhibition: 8%
Kv1.2
  inhibition at 10 µM: 3%
[3]
  inhibition: 8%
HEK293
  Activity: Non-Toxic
Kv1.4
  inhibition at 10 µM: 3%
Kv1.6
  inhibition at 10 µM: 4%

## Nc1ccncc1 [DALFAMPRIDINE]
Mus musculus [4]
  Activity: inactive
Mus musculus [5]
  Activity: inactive
[6]
  Activity: 105.3%
[7]
  Activity: 105.7%

## COC(=O)C1=C(C)NC(C)=C(C(=O)OC)C1c1ccccc1[N+](=O)[O-] [NIFEDIPINE]
[1]
  IC50: 96 µM

## CC[N+](CC)(CC)CC [TETRYLAMMONIUM]
[1]
  IC50: 30 µM

## O=C(NCC1CCCCN1)c1cc(OCC(F)(F)F)ccc1OCC(F)(F)F (stereo not drawn) [FLECAINIDE]
[1]
  IC50: 209 µM

## Cc1ccc(C(c2ccc(C)cc2)(c2ccc(C(=O)NCCCN)[nH]2)c2ccc(C(=O)NCCCN)[nH]2)cc1.Cl.Cl
[2]
  inhibition: 35%
Kv1.2
  inhibition at 10 µM: 6%
[3]
  inhibition: 32%
HEK293
  Activity: Non-Toxic
Kv1.4
  inhibition at 10 µM: 16%
Kv1.6
  inhibition at 10 µM: 5%

## CC(C)(C)OC(=O)NCCNC(=O)c1ccc(-c2c3nc(c(-c4ccc(C(=O)NCCNC(=O)OC(C)(C)C)cc4)c4ccc([nH]4)c(-c4ccc(C(=O)NCCNC(=O)OC(C)(C)C)cc4)c4nc(c(-c5ccc(C(=O)NCCNC(=O)OC(C)(C)C)cc5)c5ccc2[nH]5)C=C4)C=C3)cc1
[8]
  IC50: 13 µM

## Cc1ccc(C(c2ccc(C)cc2)(c2ccc(C(=O)NCCN)[nH]2)c2ccc(C(=O)NCCN)[nH]2)cc1.Cl.Cl
[9]
  IC50: 57 µM
[10]
  inhibition: 15%
[11]
  Activity: 108.2%
[2]
  inhibition: 40%
[8]
  IC50: 16 µM
Kv1.2
  inhibition at 10 µM: 1%
[12]
  logP: -1.05
[13]
  Activity: 127.8%
[14]
  IC50: 54 µM
[6]
  Activity: 100.9%
[3]
  inhibition: 15%
HEK293
  Activity: Non-Toxic
[7]
  Activity: 102.6%
[15]
  inhibition: 13%
[16]
  TIME: 3.89e-06 h
[17]
  IC50: 16 µM
Kv1.4
  inhibition at 10 µM: 5%
[18]
  IC50: > 100 µM
[19]
  IC50: 14 µM
[20]
  inhibition: 15%
[21]
  V1/2: 40 mV
[22]
  IC50: > 100 µM
Kv1.6
  inhibition at 10 µM: 1%
[23]
  TIME: 5.42e-06 h
[24]
  TIME: 5.64e-06 h
[25]
  TIME: 5e-06 h
